Data published in PMC3900310 (Annals of Clinical and Translational Neurology, 2013).
Read-outs that look alike come from different tables or passages of the source.

Assays:
[1] = test system: ROCK activity (MYPT1 phosphorylation); test: MYPT1 Thr696 phosphorylation in brain and heart after systemic administration; assay type: in vivo, mice; conditions: 10 mg/kg, intraperitoneal
[2] = Pharmacokinetic study: plasma and brain concentrations after oral gavage; assay type: in vivo, mice; conditions: for AUC(0-t) / Cmax / k el: male, C57BL/6, mouse, po
Procedure, shortened: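 Male mice received 100 or 200 mg/kg twice daily by orogastric gavage, five doses. Each time point, from just before the last dose, used a separate group (n = 5). Jugular blood went into K3 EDTA tubes and was spun at 1000 g for 3 min at 4°C. Brains were harvested after saline perfusion. Samples were stored at −80°C and assayed by high-resolution MS. Noncompartmental analysis used best-fit λz, plus one-compartment zero- or first-order models. Brain/plasma exposure was taken as the AUC ratio.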

endothelial cells = conditions: cited from earlier work
[3] = test system: focal cerebral ischemia (transient fMCAO)
[4] = test system: focal cerebral ischemia (permanent fMCAO)
[5] = test system: cortical perfusion during dMCAO; test: Distal middle cerebral artery occlusion; assay type: in vivo, mice; conditions: 200 mg/kg 90 min before dMCAO, laser speckle flowmetry
Procedure, shortened: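 Male mice (25–30 g) given test compound or vehicle (0.4% methylcellulose) by orogastric gavage. […] Mice were intubated, mechanically ventilated and femoral-artery catheterized for blood pressure and blood sampling. Cortical perfusion was imaged by laser speckle through intact skull. Per-pixel CBF was taken relative to preischemic baseline. Areas with residual CBF ≤20%, 21–30% and 31–40% were thresholded.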

ROCK2 = conditions: read-out: ROCK2 IC50; cited from earlier work
ROCK1 = conditions: read-out: ROCK1 IC50; cited from earlier work
recombinant ROCK1 = recombinant ROCK1 (Homo sapiens, UniProt Q13464); test: Recombinant ROCK1 radiometric enzyme assay; assay type: biochemical; conditions: concentrations up to 10 μmol/L, recombinant enzyme system
Chain of recombinant ROCK1 (Q13464 76-338 limits assumed): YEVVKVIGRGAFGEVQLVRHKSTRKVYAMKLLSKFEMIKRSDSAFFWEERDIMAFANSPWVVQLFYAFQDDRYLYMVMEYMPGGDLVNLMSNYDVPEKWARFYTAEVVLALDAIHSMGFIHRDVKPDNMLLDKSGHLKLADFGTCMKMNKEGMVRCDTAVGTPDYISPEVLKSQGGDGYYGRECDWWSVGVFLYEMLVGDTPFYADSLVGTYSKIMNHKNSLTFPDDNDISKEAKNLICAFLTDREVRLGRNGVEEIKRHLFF

[6] = healthy volunteers; ref Surface Logix, Brighton, MA; cited from earlier work
recombinant ROCK2 = recombinant ROCK2 (Homo sapiens, UniProt O75116); test: Recombinant ROCK2 radiometric enzyme assay; assay type: biochemical; conditions: versus ATP (Fig. 1B)
Chain of recombinant ROCK2 (O75116 92-354 limits assumed): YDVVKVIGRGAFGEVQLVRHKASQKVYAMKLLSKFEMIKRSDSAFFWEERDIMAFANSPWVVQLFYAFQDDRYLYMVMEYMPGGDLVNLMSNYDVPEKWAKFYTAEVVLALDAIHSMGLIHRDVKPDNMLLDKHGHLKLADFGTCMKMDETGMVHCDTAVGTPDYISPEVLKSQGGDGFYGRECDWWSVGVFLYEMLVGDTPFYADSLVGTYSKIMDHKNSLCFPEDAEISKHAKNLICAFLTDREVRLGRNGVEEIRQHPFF

[7] = Systemic physiological parameters; assay type: in vivo, mice; conditions: 200 mg/kg
[8] = plasma, one-compartment first-order kinetic absorption model, 100 mg/kg
[9] = aged (12 months) mice, 1 h postischemic onset, 200 mg/kg
[10] = diabetic (db/db) mice, 1 h postischemic onset, 200 mg/kg
[11] = dose response, 24 h preischemic onset, 100 mg/kg every 12 h
[12] = dose response, 24 h preischemic onset, 200 mg/kg every 12 h
[13] = dose response, 24 h preischemic onset, 300 mg/kg every 12 h
[14] = female mice, 1 h postischemic onset, 200 mg/kg
[15] = therapeutic window, 1 h postischemic onset, 200 mg/kg
[16] = therapeutic window, 3 h postischemic onset, 200 mg/kg
[17] = therapeutic window, 6 h postischemic onset, 200 mg/kg
[18] = permanent ischemia, 1 h postischemic onset, 200 mg/kg, sacrifice at 24 h

Q: For `O=c1[nH]ccc2c(S(=O)(=O)N3CCCNCC3)cccc12` [hydroxyfasudil], which “ROCK activity measured by MYPT1 phosphorylation, relative to effect of KD025” value [1] is on record?
A: comparable

Q: With `CC(C)NC(=O)COc1cccc(-c2nc(Nc3ccc4[nH]ncc4c3)c3ccccc3n2)c1` [KD025] as the compound, how does the “λ2 (slope of the log-linear terminal phase)” value ([2]; brain, non-compartmental analysis, 100 mg/kg every 12 h, five doses, oral gavage) read?
A: 0.31 1/h

Q: What about the “A (absorption)” value ([2]; brain, one-compartment first-order kinetic absorption model, 100 mg/kg) of the same compound?
A: 0.67 µg/mL

Q: What about the AUC(0-t) ([2]; brain, 100 mg/kg) of the same compound?
A: 2280 ng·h/mL

Q: What about the Cmax ([2]; brain, 100 mg/kg) of the same compound?
A: 540 ng/mL

Q: And the k el ([2]; brain, 100 mg/kg)?
A: 8.89e-05 s⁻¹

Q: What about the AUC(0-t) ([2]; plasma, 100 mg/kg) of the same compound?
A: 42300 ng·h/mL

Q: And the Cmax ([2]; plasma, 100 mg/kg)?
A: 7280 ng/mL

Q: And the k el ([2]; plasma, 100 mg/kg)?
A: 5e-05 s⁻¹

Q: What about the “A (absorption)” value [2, 8] of the same compound?
A: 9.16 µg/mL

Q: And the “Ka (absorption rate constant)” value [2, 8]?
A: 2.23 h⁻¹

Q: What about the V [2, 8] of the same compound?
A: 11.90 L

Q: What about the “tissue loss in the ipsilateral hemisphere versus vehicle” value ([3]; 200 mg/kg twice a day for 36 h starting 1 h after ischemia onset, measured 4 weeks after ischemia) of the same compound?
A: significantly reduced

Q: What about the “efficacy on infarct volume” value ([3]; 200 mg/kg, treatment started 6 h after ischemia onset) of the same compound?
A: completely lost

Q: What about the infarct volume reduction ([3]; 200 mg/kg, treatment starting 1 h after onset of fMCAO) of the same compound?
A: 34%

Q: What about the infarct volume reduction ([3]; 200 mg/kg, treatment starting 3 h after onset of fMCAO) of the same compound?
A: 26%

Q: And the adverse effects observed ([3]; 300 mg/kg dose level)?
A: increased incidence of vomiting and respiratory difficulties

Q: And the infarct volume reduction ([3]; aged (12 months) male mice, 200 mg/kg starting 1 h after fMCAO)?
A: 34%

Q: And the Mortality [3, 9]?
A: 2/8

Q: What about the Weight loss [3, 9] of the same compound?
A: 3.4 ± 0.6 g

Q: And the Mortality [3, 10]?
A: 0/8

Q: What about the Weight loss [3, 10] of the same compound?
A: 3.8 ± 0.3 g

Q: And the Mortality [3, 11]?
A: 0/6

Q: What about the Weight loss [3, 11] of the same compound?
A: 4.3 ± 0.6 g

Q: What about the Mortality [3, 12] of the same compound?
A: 1/8

Q: And the Weight loss [3, 12]?
A: 3.5 ± 0.4 g

Q: And the Mortality [3, 13]?
A: 2/9

Q: What about the Weight loss [3, 13] of the same compound?
A: 4.5 ± 0.5 g

Q: And the infarct volume reduction ([3]; female mice, 200 mg/kg starting 1 h after fMCAO)?
A: 42%

Q: What about the Mortality [3, 14] of the same compound?
A: 0/9

Q: And the Weight loss [3, 14]?
A: 3.5 ± 0.4 g

Q: What about the “effect on infarct volume in combination with atorvastatin” value ([3]; mouse, in vivo) of the same compound?
A: did not show an additive or synergistic effect

Q: What about the “therapeutic window of efficacy” value ([3]; mouse, in vivo) of the same compound?
A: at least 3 h

Q: What about the “neurological deficits, 5-point scoring system” value ([3]; preischemic treatment, assessed at 48 h prior to sacrifice) of the same compound?
A: ameliorated

Q: And the Mortality [3, 15]?
A: 1/9

Q: And the Weight loss [3, 15]?
A: 5.7 ± 0.2 g

Q: And the Mortality [3, 16]?
A: 0/15

Q: What about the Weight loss [3, 16] of the same compound?
A: 5.2 ± 0.2 g

Q: And the Mortality [3, 17]?
A: 1/8

Q: And the Weight loss [3, 17]?
A: 5.6 ± 0.3 g

Q: And the “incidence of hemorrhagic transformation, semi-quantitative grading” value ([3]; transient fMCAO model (Fig. S1))?
A: did not detect an increase

Q: What about the infarct volume reduction ([3]; type 2 diabetic db/db mice, 200 mg/kg starting 1 h after fMCAO) of the same compound?
A: 32%

Q: What about the “efficacy on infarct volume in permanent ischemia” value ([4]; 200 mg/kg starting 1 h after permanent fMCAO, infarct volume at 24 h) of the same compound?
A: lost its efficacy

Q: And the Mortality [4, 18]?
A: 6/15

Q: What about the Weight loss [4, 18] of the same compound?
A: 3.5 ± 0.3 g

Q: What about the “area of perfusion defect versus vehicle” value [5] of the same compound?
A: significantly reduced

Q: What about the IC50 (ROCK1) of the same compound?
A: 24 µM

Q: What about the “effect on ROCK1 enzymatic activity” value (recombinant ROCK1) of the same compound?
A: little effect

Q: What about the “side effects in phase I study” value [6] of the same compound?
A: no major side effects

Q: And the “mode of ROCK2 inhibition” value (recombinant ROCK2)?
A: competitive with ATP

Q: And the “arterial blood pressure lower compared with vehicle” value [7]?
A: 8%

Q: What about the HR ([7]; N = 5 mice, mean ± SEM) of the same compound?
A: 618 ± 19 bpm

Q: What about the pCO2 ([7]; N = 5 mice, mean ± SEM) of the same compound?
A: 29 ± 2 mmHg

Q: What about the pO2 ([7]; N = 5 mice, mean ± SEM) of the same compound?
A: 135 ± 13 mmHg

Q: What about the BP ([7]; N = 5 mice, mean ± SEM, P = 0.06 versus vehicle) of the same compound?
A: 77 ± 3 mmHg

Q: And the pH ([7]; arterial, N = 5 mice, mean ± SEM)?
A: 7.36 ± 0.02
